Published values gathered from unrelated publications.
Observed: cell growth or viability

N#Cc1ccc(-c2cc(CNc3cccc4cccnc34)on2)cc1 — IC50 (HL-60; MTS; 72 h): 16500 nM
COc1ccc(-c2ccc3c(N4CCOC[C@@H]4C)nc(N4CCOC[C@@H]4C)nc3n2)cc1COC(=O)CCOCCOCCOCCONC(=O)c1ccc(F)c(F)c1Nc1ccc(I)cc1F — IC50 (D54; WST-1; 72 h): 327 nM
N#Cc1ccc(-c2cc(COc3cc(=O)oc4ccccc34)on2)cc1 — IC50 (HL-60; MTS; 72 h): > 100000 nM
COc1cc(C(=O)c2nc(-c3cccc4c3CC(=O)N4)c[nH]2)cc(OC)c1OC — IC50 (M14; MTS; 72 h): 9.5 nM
Cc1noc2c1-c1ccc(-c3cnn(C)c3)cc1C(c1ccc(Cl)cc1)=N[C@H]2CC(N)=O — IC50 (MP41; ATP luminescence; 72 h): 376 nM
COc1ccc(Nc2ncnc3c2ncn3Cc2ccc(C(=O)Nc3ccccc3N)cc2)cc1 — IC50 (U-266; MTT; 72 h): 4210 nM
C[C@H]1[C@H](C)CC[C@]2(C)CC[C@]3(C)C(=CC(=O)[C@@H]4[C@@]5(C)CC[C@@H](O)[C@](C)(C(=O)NCc6cn(-c7ccccc7)nn6)[C@@H]5CC[C@]43C)[C@H]12 — IC50 (HDF; MTT; 24 h): 181000 nM
C/C(=N/NC(=O)c1cn(-c2ccccc2)nc1-c1ccc(Br)cc1)c1c(O)cc(C)oc1=O — IC50 (Vero; MTT; 48 h): 192000 nM
O=C(NO)c1ccc(Cn2cnc3c(Nc4ccc(F)c(Cl)c4)ncnc32)cc1 — IC50 (U-266; MTT; 72 h): 1460 nM
FC(F)(F)c1cc(OCc2cc(-c3ccccn3)no2)c2ccccc2n1 — IC50 (HL-60; MTS; 72 h): > 100000 nM
CO[C@H]1[C@H](O[C@H]([C@H]2O[C@@H](n3ccc(=O)[nH]c3=O)[C@H](O)[C@@H]2O)[C@H](NCCCNC(=O)[C@@H](NC(=O)[C@@H](NC(=O)N[C@H](C(=O)O)C(C)C)[C@@H]2CCN=C(N)N2)[C@@H](OC(=O)CCCCCCCCCCCCN(O)C(=N)N)C(C)C)C(=O)O)O[C@H](CN)[C@H]1O — IC50 (SK-BR-3; WST-1): 590 nM
CCS(=O)(=O)Nc1ccc(Oc2ccc(F)cc2F)c(-c2cn(C)c(=O)c3[nH]ccc23)c1 — IC50 (MP41; ATP luminescence; 72 h): 99.6 nM
Nc1ccccc1NC(=O)c1ccc(Cn2cnc3c(Nc4ccc(Cl)cc4)ncnc32)cc1 — IC50 (U-266; MTT; 72 h): 330 nM
COc1cc([C@@H]2c3cc4c(cc3[C@@H](O[C@@H]3O[C@@H]5CO[C@@H](C)O[C@H]5[C@H](O)[C@H]3O)[C@H]3COC(=O)[C@H]23)OCO4)cc(OC)c1O — IC50 (HL-60; MTS; 72 h): 30 nM
Cc1ccc(C(C)C)c(OC2=C(Cl)C(=O)c3ccccc3C2=O)c1 — IC50 (SK-BR-3; MTT; 24 h): > 60 µg/mL
COc1cc(C(=O)c2nc(-c3ccncc3)c[nH]2)cc(OC)c1OC — IC50 (M14; MTS; 72 h): > 1000 nM
c1ccc(Oc2ccc(Nc3c4c(nc5ccccc35)CCC4)cc2)cc1 — IC50 (RAW264.7; resazurin; 72 h): 40800 nM
COc1cc(C(=O)c2nc(-c3cccc4[nH]nnc34)c[nH]2)cc(OC)c1OC — IC50 (M14; MTS; 72 h): 53.2 nM
C/C(=N/NC(=O)c1cn(-c2ccccc2)nc1-c1ccc(F)cc1)c1c(O)cc(C)oc1=O — IC50 (Vero; MTT; 48 h): 191000 nM
Fc1ccc(NC(=S)N/N=C/c2cccc3cc4ccccc4nc23)cc1 — IC50 (SK-BR-3; MTT; 48 h): > 50000 nM
C[C@H]1[C@H](C)CC[C@]2(C)CC[C@]3(C)C(=CC(=O)[C@@H]4[C@@]5(C)CC[C@@H](O)[C@](C)(C(=O)NCc6cn(-c7ccc(F)cc7)nn6)[C@@H]5CC[C@]43C)[C@H]12 — IC50 (HDF; MTT; 24 h): 108000 nM
COc1cc(C(=O)c2nc(-c3cccc4[nH]ccc34)c[nH]2)cc2c1OCO2 — IC50 (M14; MTS; 72 h): 3.6 nM
COc1ccc(Nc2ncnc3c2ncn3Cc2ccc(C(=O)NO)cc2)cc1 — IC50 (U-266; MTT; 72 h): 1110 nM
COc1ccc(-n2cc(CNC(=O)[C@@]3(C)[C@H](O)CC[C@@]4(C)[C@H]3CC[C@]3(C)[C@@H]4C(=O)C=C4[C@@H]5[C@@H](C)[C@H](C)CC[C@]5(C)CC[C@]43C)nn2)cc1 — IC50 (HDF; MTT; 24 h): 109000 nM
COc1cc(C(=O)c2nc(-c3ccsc3)c[nH]2)cc(OC)c1OC — IC50 (M14; MTS; 72 h): 48.5 nM
COc1ccc(N(C)c2nc(C)nc3ccccc23)cc1OCCCC(=O)NO — IC50 (MP41; ATP luminescence; 72 h): 84.4 nM
COc1cccc2c1C(=O)c1c(O)c3c(c(O)c1C2=O)C[C@@](O)(C(=O)CO)C[C@@H]3O[C@H]1C[C@H](N)[C@H](O)[C@H](C)O1 — IC50 (SK-BR-3; MTT; 24 h): 54.4 µg/mL
COc1cc(C(=O)c2nc(-c3ccc4cc[nH]c4c3)c[nH]2)cc(OC)c1OC — IC50 (M14; MTS; 72 h): 14.3 nM
N/C(=N\O)c1ccc(-c2cc(CNc3cccc4cccnc34)on2)cc1 — IC50 (HL-60; MTS; 72 h): 2800 nM
S=C(N/N=C/c1cccc2cc3ccccc3nc12)Nc1ccccc1 — IC50 (SK-BR-3; MTT; 48 h): > 50000 nM
O=C1C[C@@H](c2ccccc2)Oc2cc(O)cc(O)c21 — IC50 (Vero; MTT; 72 h): 103000 nM
O=C(NO)c1ccc(Cn2cnc3c(Nc4ccc(Br)cc4F)ncnc32)cc1 — IC50 (U-266; MTT; 72 h): 750 nM
Cc1[nH]c2ccccc2c1CCNCc1ccc(/C=C/C(=O)NO)cc1 — IC50 (MP41; ATP luminescence; 72 h): 14.3 nM
COc1cc(C(=O)c2nc(-c3cccc4[nH]cnc34)c[nH]2)cc(OC)c1OC — IC50 (M14; MTS; 72 h): 15.9 nM
CC(C)C[C@H](NC(=O)[C@H](Cc1ccccc1)NC(=O)c1cnccn1)B(O)O — IC50 (MP41; ATP luminescence; 72 h): 4.34 nM
CC(C)CNC(=S)N/N=C/c1cccc2cc3ccccc3nc12 — IC50 (SK-BR-3; MTT; 48 h): > 50000 nM
C[C@H]1[C@H](C)CC[C@]2(C)CC[C@]3(C)C(=CC(=O)[C@@H]4[C@@]5(C)CC[C@@H](O)[C@](C)(C(=O)NCc6cn(-c7ccccc7C(F)(F)F)nn6)[C@@H]5CC[C@]43C)[C@H]12 — IC50 (HDF; MTT; 24 h): 103000 nM
COc1ccc(-c2nc(N3CCOCC3)c3sc(CN(C)c4ncc(C(=O)NO)cn4)cc3n2)cn1 — IC50 (MP41; ATP luminescence; 72 h): 5.96 nM
COc1ccc(NC(=S)N/N=C/c2cccc3cc4ccccc4nc23)cc1 — IC50 (SK-BR-3; MTT; 48 h): > 50000 nM
